One data set concerns the target TGF-beta receptor type-2 (Homo sapiens, UniProt P37173). As to the kind of experiment: Inhibition of TGFBR2 (unknown origin) by LanthaScreen TR-FRET assay. In a few lines: (§1)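 Outsourced SelectScreen profiling using a LanthaScreen TR-FRET binding format, in which a tight-binding tracer is displaced from the kinase.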
A general note: TR-FRET usually uses a lanthanide donor and a delayed reading to cut background.

The target in the next data set is T1, Activin receptor type-1 (Homo sapiens, UniProt Q04771).
T1 sequence (Q04771 whole entry): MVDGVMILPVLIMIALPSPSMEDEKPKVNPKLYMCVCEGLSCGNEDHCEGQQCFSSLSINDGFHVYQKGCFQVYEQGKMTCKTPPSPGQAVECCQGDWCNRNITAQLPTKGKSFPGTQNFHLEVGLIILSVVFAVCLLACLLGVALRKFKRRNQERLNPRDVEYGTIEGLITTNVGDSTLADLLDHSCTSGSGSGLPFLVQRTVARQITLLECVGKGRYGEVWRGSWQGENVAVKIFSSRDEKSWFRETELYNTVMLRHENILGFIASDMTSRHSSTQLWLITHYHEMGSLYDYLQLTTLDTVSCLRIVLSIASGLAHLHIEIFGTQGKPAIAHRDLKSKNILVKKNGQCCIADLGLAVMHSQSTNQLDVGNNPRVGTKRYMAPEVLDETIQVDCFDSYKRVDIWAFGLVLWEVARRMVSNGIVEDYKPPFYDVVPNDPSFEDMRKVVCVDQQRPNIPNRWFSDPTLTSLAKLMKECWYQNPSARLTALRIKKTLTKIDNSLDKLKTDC
Briefly: Inhibition of ACVR1 (unknown origin) by LanthaScreen TR-FRET assay. The essentials:
as §1

In data set [1] the target is T2, Bone morphogenetic protein receptor type-2 (Homo sapiens, UniProt Q13873).
T2 sequence (Q13873 whole entry): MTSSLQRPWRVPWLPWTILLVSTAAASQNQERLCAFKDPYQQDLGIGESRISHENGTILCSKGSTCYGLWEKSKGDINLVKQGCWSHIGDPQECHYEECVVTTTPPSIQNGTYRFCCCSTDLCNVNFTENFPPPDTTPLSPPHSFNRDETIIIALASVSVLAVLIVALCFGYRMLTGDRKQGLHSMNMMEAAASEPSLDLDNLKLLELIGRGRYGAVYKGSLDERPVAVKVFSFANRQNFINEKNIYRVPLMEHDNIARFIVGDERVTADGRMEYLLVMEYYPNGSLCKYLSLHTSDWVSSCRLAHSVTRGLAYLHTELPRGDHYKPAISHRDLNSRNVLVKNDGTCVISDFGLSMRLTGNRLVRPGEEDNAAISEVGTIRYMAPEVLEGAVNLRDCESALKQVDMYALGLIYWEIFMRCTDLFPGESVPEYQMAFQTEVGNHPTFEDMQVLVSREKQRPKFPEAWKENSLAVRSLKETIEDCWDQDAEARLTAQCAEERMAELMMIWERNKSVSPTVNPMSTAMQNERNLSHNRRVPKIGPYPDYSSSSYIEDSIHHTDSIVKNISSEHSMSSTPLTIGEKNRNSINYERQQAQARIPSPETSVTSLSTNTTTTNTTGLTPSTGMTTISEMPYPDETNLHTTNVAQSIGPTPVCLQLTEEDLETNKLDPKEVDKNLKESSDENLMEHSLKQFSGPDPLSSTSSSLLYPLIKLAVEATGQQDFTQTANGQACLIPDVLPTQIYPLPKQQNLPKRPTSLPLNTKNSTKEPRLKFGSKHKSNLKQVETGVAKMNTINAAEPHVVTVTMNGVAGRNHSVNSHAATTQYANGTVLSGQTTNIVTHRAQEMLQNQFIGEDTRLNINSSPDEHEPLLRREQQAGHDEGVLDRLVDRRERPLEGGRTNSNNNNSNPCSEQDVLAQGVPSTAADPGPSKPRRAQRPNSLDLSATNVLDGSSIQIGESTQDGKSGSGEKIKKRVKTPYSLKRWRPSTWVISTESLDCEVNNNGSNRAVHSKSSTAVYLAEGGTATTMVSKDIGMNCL
As to the kind of experiment: Inhibition of recombinant C-terminal 6His-tagged human BMPR2 (188 to 517 residues) expressed in Escherichia coli Rosetta by LanthaScreen TR-FRET assay. The essentials:
as §1

Data set [2] concerns the target Bone morphogenetic protein receptor type-1A (Homo sapiens, UniProt P36894). As to the kind of experiment: Inhibition of BMPR1A (unknown origin) by LanthaScreen TR-FRET assay. In a few lines:
as §1

For the next data set, the target named is Activin receptor type-2A (Homo sapiens, UniProt P27037). Briefly: Inhibition of ACVR2A (unknown origin) by LanthaScreen TR-FRET assay. The essentials:
as §1

Data set [3] in a line: Inhibition of BMP signalling pathway in BMP2-stimulated human HEK293T cells expressing BRE and luciferase reporter assessed as inhibition of luciferase transactivation by measuring BRE-reporter activity preincubated for 30 mins followed by BMP2 stimulation and measured after 6 hrs by Bright-GLO mediated luciferase assay. It is filed as cell-based. Particulars: HEK-293T. In a few lines: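 293T cells stably carrying a BMP-responsive-element luciferase reporter, 2 × 10^4 per well, attached overnight in phenol-red-free DMEM with 2 mM glycine and 2% heat-inactivated FBS. Pretreated 30 min with inhibitor, then 5 ng/mL BMP2 for 6 h. Bright-Glo luminescence read; IC50 by nonlinear regression.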
Background: In a reporter assay the amount or activity of a reporter protein is the signal.

For another data set, the target named is Activin receptor type-2B (Homo sapiens, UniProt Q13705). Briefly: Inhibition of ACVR2B (unknown origin) by LanthaScreen TR-FRET assay. In a few lines:
as §1

Data set [4] addresses T3, Activin receptor type-1B (Homo sapiens) (UniProt P36896).
T3 sequence (whole entry): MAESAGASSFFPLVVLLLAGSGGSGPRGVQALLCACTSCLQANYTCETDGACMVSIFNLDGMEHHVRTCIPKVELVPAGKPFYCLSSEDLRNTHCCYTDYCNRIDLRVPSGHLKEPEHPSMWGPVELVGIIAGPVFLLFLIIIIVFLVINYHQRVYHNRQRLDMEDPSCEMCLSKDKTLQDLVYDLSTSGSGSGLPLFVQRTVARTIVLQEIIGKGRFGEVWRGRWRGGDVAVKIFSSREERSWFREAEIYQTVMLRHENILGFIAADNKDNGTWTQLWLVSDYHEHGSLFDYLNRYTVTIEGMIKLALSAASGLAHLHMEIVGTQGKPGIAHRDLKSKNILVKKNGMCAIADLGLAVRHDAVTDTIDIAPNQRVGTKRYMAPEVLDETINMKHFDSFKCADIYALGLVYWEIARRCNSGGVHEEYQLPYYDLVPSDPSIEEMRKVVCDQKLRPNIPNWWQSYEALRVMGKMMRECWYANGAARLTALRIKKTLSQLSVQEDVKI
Briefly: Inhibition of ACVR1B (unknown origin) by Z'-LYTE assay. In a few lines: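 Outsourced SelectScreen profiling by Z'-LYTE, a fluorescence coupled-enzyme kinase activity assay based on protease sensitivity of nonphosphorylated versus phosphorylated peptide.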

Data set [5] in a line: Metabolic stability in human liver microsomes assessed as half life at 2 uM and mesured upto 60 mins in presence of NADPH by UHPLC-MS analysis. It is filed as ADME, Microsome. Particulars: microsomes, 1 h, 2 µM. (In general: Microsomes from liver hold many membrane-bound enzymes, among them those of drug oxidation.)
A short description of data set [6]: Metabolic stability in mouse liver microsomes assessed as half life at 2 uM and mesured upto 60 mins in presence of NADPH by UHPLC-MS analysis. It is filed as ADME, Microsome. Particulars: microsomes, 1 h, 2 µM.

Each structure is given as a SMILES string. pIC50: −log10 of the molar value. The source made the active and inactive calls. The rule behind the calls is not given here. A value given as a limit tells only on which side of the number the result lay.

Sequence of TGF-beta receptor type-2 (P37173 whole entry): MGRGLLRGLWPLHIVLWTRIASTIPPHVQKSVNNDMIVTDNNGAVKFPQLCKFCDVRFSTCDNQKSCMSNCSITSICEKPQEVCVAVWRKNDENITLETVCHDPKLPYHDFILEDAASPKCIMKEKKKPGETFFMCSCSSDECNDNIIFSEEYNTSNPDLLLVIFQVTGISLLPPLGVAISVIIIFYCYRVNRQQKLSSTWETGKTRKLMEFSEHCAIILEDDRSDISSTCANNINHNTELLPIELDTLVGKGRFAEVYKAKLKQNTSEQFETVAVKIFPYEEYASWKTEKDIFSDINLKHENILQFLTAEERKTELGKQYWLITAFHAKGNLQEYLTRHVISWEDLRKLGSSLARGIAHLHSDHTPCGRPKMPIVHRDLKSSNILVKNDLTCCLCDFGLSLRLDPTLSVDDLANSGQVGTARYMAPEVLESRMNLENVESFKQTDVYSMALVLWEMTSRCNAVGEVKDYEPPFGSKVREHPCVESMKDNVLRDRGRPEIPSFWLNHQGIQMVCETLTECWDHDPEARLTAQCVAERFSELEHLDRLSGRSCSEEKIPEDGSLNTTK
Sequence of Activin receptor type-2A (P27037 whole entry): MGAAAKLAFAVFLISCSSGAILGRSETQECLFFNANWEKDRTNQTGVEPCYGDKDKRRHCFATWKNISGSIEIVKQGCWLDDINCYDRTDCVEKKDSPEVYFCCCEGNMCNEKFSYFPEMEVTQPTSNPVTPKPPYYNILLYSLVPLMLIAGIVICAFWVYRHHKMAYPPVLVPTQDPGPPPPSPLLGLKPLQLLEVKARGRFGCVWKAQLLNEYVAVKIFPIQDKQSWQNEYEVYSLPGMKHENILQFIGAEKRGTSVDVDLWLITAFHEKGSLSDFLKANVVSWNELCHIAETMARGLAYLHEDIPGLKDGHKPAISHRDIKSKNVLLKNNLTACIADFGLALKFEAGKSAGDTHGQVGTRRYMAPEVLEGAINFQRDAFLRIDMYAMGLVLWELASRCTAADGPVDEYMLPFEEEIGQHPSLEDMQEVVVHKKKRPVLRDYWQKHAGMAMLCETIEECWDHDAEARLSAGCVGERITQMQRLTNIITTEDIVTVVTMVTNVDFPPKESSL
Sequence of Activin receptor type-2B (Q13705 whole entry): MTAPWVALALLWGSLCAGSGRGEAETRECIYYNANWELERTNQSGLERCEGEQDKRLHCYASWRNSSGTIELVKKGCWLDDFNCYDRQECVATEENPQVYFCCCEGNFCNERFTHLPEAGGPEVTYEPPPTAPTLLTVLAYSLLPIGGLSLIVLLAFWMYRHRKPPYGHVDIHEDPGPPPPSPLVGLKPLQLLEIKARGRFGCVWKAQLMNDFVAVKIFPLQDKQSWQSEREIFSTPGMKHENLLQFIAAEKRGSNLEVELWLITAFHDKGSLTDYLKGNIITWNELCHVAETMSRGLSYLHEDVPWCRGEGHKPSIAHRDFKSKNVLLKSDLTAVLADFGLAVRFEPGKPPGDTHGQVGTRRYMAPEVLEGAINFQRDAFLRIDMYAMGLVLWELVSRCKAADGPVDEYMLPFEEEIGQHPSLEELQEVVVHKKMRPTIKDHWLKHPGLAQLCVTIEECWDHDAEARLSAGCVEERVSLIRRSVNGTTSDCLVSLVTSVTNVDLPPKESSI
Sequence of Bone morphogenetic protein receptor type-1A (P36894 whole entry): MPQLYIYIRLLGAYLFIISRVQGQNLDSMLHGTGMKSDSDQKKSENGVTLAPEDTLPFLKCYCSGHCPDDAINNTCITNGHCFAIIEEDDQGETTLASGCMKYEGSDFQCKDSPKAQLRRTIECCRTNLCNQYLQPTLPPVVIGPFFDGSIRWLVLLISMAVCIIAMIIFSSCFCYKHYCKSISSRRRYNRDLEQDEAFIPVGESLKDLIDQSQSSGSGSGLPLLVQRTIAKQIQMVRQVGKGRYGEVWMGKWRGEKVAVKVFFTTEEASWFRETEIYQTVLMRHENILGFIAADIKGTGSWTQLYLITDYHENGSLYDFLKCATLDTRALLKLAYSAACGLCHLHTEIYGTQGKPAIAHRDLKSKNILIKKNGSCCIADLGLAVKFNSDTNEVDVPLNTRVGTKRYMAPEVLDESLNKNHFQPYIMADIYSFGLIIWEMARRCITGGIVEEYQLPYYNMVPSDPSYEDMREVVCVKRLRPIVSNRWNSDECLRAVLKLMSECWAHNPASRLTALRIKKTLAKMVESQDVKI

For orientation: pIC50 means the IC50 on a negative log10 scale, so that one unit is a factor of ten. As to `CNC(=O)[C@@H]1CC[C@@H](n2c(-c3ccc4cnccc4c3)nc3ccc(C(=O)NCc4cccc(C(N)=O)c4)cc32)C1`, the inhibition entry (on TGF-beta receptor type-2; at Activin receptor type-2A; on Activin receptor type-2B; in data set [4]) was “inactive” each time. The pIC50 is 6.60 against Activin receptor type-1, 8.74 in [1], under 6.00 in [2] and 4.62 in data set [3].
As for `COc1cnc(Nc2cccc(S(N)(=O)=O)c2)nc1N1CCN(c2ccccc2)C(=O)C1`, the inhibition entry (on TGF-beta receptor type-2; in [2]; on Activin receptor type-2A; on Activin receptor type-2B; in [4]) was “inactive” in each case. Moreover, the results for the t1/2 in [5] and in data set [6] were 305 min and 40 min, respectively. For the same compound, the pIC50 is 8.55 in [1] and 5.16 in data set [3].
As to `CNC(=O)CCc1ccc(C(=O)NCc2cccc(N3CCN(c4nc(Nc5cccc(S(N)(=O)=O)c5)ncc4OC)CC3)c2)cc1`, the inhibition entry (on TGF-beta receptor type-2; in data set [2]; at Activin receptor type-2A; on Activin receptor type-2B; in [4]) was “inactive” each time. In addition, the values for the pIC50 (against Activin receptor type-1; in data set [1]; in data set [3]) were under 6.00, 8.80 and 5.31, respectively. The t1/2 came to 22 min in [5] and 7 min in data set [6].
Regarding `NC(=O)c1cccc(CNC(=O)c2ccc3nc(-c4ccc5cnccc5c4)n(C4CCCC4)c3c2)c1`, the inhibition entry (at TGF-beta receptor type-2; at Activin receptor type-2A; on Activin receptor type-2B; in [4]) was “inactive” throughout. For the same compound, the pIC50 on Activin receptor type-1 is 6.91; in data set [1], 8.92; in data set [2], under 6.00; in data set [3] it was 5.21. Besides, the t1/2 in data set [5] amounted to 80 min; in data set [6] it was 45 min.

For the origin of these results see ChEMBL document CHEMBL5316332 (J Med Chem, 2023).
